Data as given in the EternaBench riboswitch data.

Test system: MS2 coat protein
Test: apparent Kd, MS2 coat protein; higher = weaker binding; RNA-MaP array; FMN 200 µM where present
How it was run: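 Stalled E. coli RNA polymerase transcribed the designs on Illumina sequencing-chip clusters. SNAP-549-labelled MS2 coat protein was titrated from 0.7 or 1.5 nM, doubling to 3 µM, without and then with constant ligand, in 100 mM Tris-HCl pH 7.5, 80 mM KCl, 4 mM MgCl2, BSA, DTT, yeast tRNA and Tween-20. Per-cluster binding curves were fitted to green signal normalised to red-channel RNA signal and control-cluster median Fmax. The apparent Kd is the median of the filtered fits.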

[1] = designed as: OFF switch for flavin mononucleotide, no ligand
[2] = ligand present: flavin mononucleotide, designed as: OFF switch for flavin mononucleotide
[3] = designed as: ON switch for flavin mononucleotide, no ligand
[4] = ligand present: flavin mononucleotide, designed as: ON switch for flavin mononucleotide

| Sequence | apparent Kd [1] | apparent Kd [2] | apparent Kd [3] | apparent Kd [4] |
| --- | --- | --- | --- | --- |
| AACUAUGUAUUUAUAGUGUCUGACAGAAGGCAAUAGGUUGUGACCGACAUGAGGAUCACCCAUGUUGAGGAUAUGUCUAGCUAC | 40.4 nM | 264 nM | – | – |
| AACUCGUCAGGAUAUGCGCGCAGUUACUACGCUUCGCAAUUGCAGAAGGGACAUGAGGAUCACCCAUGUAGGUC | 46.9 nM | 48 nM | – | – |
| AACUGACAUGAGGAUCACCCAUGUCAGGAUAUGAUUUGACGAAAUAAAACACGUCAUAUCAGAAGGGACAUGGA | 26.5 nM | 48.6 nM | – | – |
| AACUGACAUGAGGAUCACCCAUGUCAGGAUAUGAUUUGACGAAAUAAAAUAAGUCAUAUCAGAAGGGACAUGGA | 25.9 nM | 46.9 nM | – | – |
| AAGAAGGACGCAGGAUAUCCAGGACCUCCCGCAGGAGAAGGGCGAAACAUGAGGAUCACCCAUACAUGAGGAUCACCCAUGUAA | 33 nM | 36.3 nM | – | – |
| AAGAAGUCAGGAUAUCCAUGGCGGCACUUGCGUGGUGGCGUGGAGAAGGGACAUGAGGAUCACCCAUGUAAAGC | 47.1 nM | 32.8 nM | – | – |
| AAGAAGUCAGGAUAUCCUGCUCGUCACUUGCGUGAUGAGUAGGAGAAGGGACAUGAGGAUCACCCAUGUAAAGA | 54.3 nM | 51.5 nM | – | – |
| AAGAAGUGAGGAUAUAGUUGCACUAGCUAAUGCUAGUGCAACUAGAAGGCACAUGAGGAUCACCCAUGUAAAAG | 29.1 nM | 41.9 nM | – | – |
| AAGAGCGAUUCUCCCUUCCUACAUGAGGAUCACCCAUGUACGAGAAGGCGCCGUGUAUACCACGGUGAGGAUAUCGUACGUUAC | 5.23 nM | 10.3 nM | – | – |
| AAGAUACAUGAGGAUCACCCAUGUGAGGAUAUGUGUAUCCCUAAAAAAGUGUGGGACCACAGAAGGUACUUGGA | 61.7 nM | 55.4 nM | – | – |
| AAGAUGCGGAUAGGAUAUGGAAAUAAAUAAAGACCAGAAGGAUUGGUCACACAACAUGAGGAUCACCCAUGUGUGUGUUGUGAA | 13.9 nM | 10.6 nM | – | – |
| AAGCCACAUGAGGAUCACCCAUGUCAGGAUAUCUCGAAAAGCAUAGAAAUAUGCGAAGAGAGAAGGGACUACUC | 43.1 nM | 67.7 nM | – | – |
| AAGCCCUGAGGAUAUCCCAACUCGCACAUGAGGAUCACCCAUGUCCUCCUCUGGGCUUCGGGAGAAGGCAGGUCUC | 43.1 nM | 114 nM | – | – |
| AAGCUGGUAGGAUAUACUAGGGCAACUAAUGCGCCGAUAGGACAUGAGGAUCACCCAUGUAGAAGGGCCAGAAA | 80.1 nM | 93.1 nM | – | – |
| AAGGCGAGAGGAUAUACAUGAGGAUCACCCAUGUGUCGGCCCUCCGCAUAUGCCUUGUGUAGAAGGCUCCCGAA | 16.5 nM | 22.9 nM | – | – |
| AAGUAGUGUGUGAGGAUAUUGGUGGAAUGACAUAUUAAGAAGGCACAUGAGGAUCACCCAUGUGGGUUGUCACG | 49.2 nM | 120 nM | – | – |
| AAGUAUGGAGGAUAUACAUGGAUAUACAUUCAUGUGGACCUACAUGAGGAUCACCCAUGUAGAAGGCCAUAAUA | 30.7 nM | 16.6 nM | – | – |
| AAGUCACGAAUAAUAAUAAGAUCUACAUGAGGAUCACCCAUGUAGGAUAUGCAGUGGAAUACACUGCAGAAGGACAUACGUGAC | 14.1 nM | 16.7 nM | – | – |
| AAGUCAGCAGGAUAUGCGAUGGUGUGCUAGGUAGCUUGCCCACAUGAGGAUCACCCAUGUAGAAGGGCUGGCUA | 13.2 nM | 12.1 nM | – | – |

| Sequence | apparent Kd [1] | apparent Kd [2] | apparent Kd [3] | apparent Kd [4] |
| --- | --- | --- | --- | --- |
| AAGUCGAGCGUGAGGAUAUCGUUCGAACGACAGAACGAGAAGGCACAUGAGGAUCACCCAUGUGAUUAAGUUCA | 15.8 nM | 18.6 nM | – | – |
| AAGUCGUGAGGAUAUACAUGGAUAUACAUUUAUGUAGAACUACAUGAGGAUCACCCAUGUAGAAGGCACGAAUA | 56.2 nM | 147 nM | – | – |
| AAGUCUGUACGAGGAUAUCAGUUGUAUCUAAAUUCAACAUGAGGAUCACCCAUGUUGCAAUAGGGUGAGAAGGCGUGUGGGCAA | – | – | 70.1 nM | 21.6 nM |
| AAGUUUGUACGAGGAUAUCAGUUGUAUCUAAAUUCAACAUGAGGAUCACCCAUGUUGCAAUGGAGUGAGAAGGCGUGUGGGCAA | – | – | 31.3 nM | 22.8 nM |
| AAUAAACACACAGGAUAUAGCAUCGUCGUUGCGAACUUAGCGACGACGAUGCUAGAAGGGUGAACACAUGAGGAUCACCCAUGU | – | – | – | 38.4 nM |
| AAUAAACAUGAGGAUCACCCAUGUCAGGAUAUGCGUCUAUCCUUAUUGCAUAGAUACGGCAGAAGGGACUAAUG | 31.9 nM | 56.9 nM | – | – |
| AAUAAACUCACAGGAUAUAGCAGAGGUCGCGUGAACUUACAGACGACGAGGCUAGAAGGGUGACCACAUGAGGAUCACCCAUGU | – | – | 312 nM | 65.4 nM |
| AAUAAACUCACAGGAUAUAGCAGAGGUCGCGUGAACUUACAGACGACUAUGCUAGAAGGGUGACCACAUGAGGAUCACCCAUGU | – | – | 869 nM | 149 nM |
| AAUAAACUCACAGGAUAUAGCAGAGGUCGCGUGUACUUACAGGCGACUAUGCUAGAAGGGUGACCACAUGAGGAUCACCCAUGU | – | – | 746 nM | 137 nM |
| AAUAAACUCACAGGAUAUAGCAUAGGUCGCCUGAACUUACAGGCGACUAUGCUAGAAGGGUGACCACAUGAGGAUCACCCAUGU | – | – | 847 nM | 168 nM |
| AAUAACAGAGGAUAUACUAUUUUAUGUGUUUGUUAUUUUGAACAUGAGGAUCACCCAUGUAGAAGGCUGAAUAA | 25 nM | 27.2 nM | – | – |
| AAUAACAGAGGAUAUACUAUUUUAUGUGUUUGUUGUUUUAAACAUGAGGAUCACCCAUGUAGAAGGCUGAUUGA | 38.2 nM | 45.4 nM | – | – |
| AAUAACAGAGGAUAUACUGUUUUAUGUGUUUGUUGUUUUGAACAUGAGGAUCACCCAUGUAGAAGGCUGAAUGA | 28.1 nM | 25.9 nM | – | – |
| AAUAAUGUGAAGGAUAUCACUAGCGAUAGCUAGUGAGAAGGUCACACAUGAGGAUCACCCAUGUGUUCCAAUAA | 43.2 nM | 172 nM | – | – |
| AAUAAUUAGUAAGGAUAUACUAGCGAUUAGCUUGUAGAAGGUACAGUCUUAUGUAUAACAAAUUAACAUGAGGAUCACCCAUGU | – | – | 10.2 nM | 7.39 nM |
| AAUAAUUAGUAAGGAUAUACUAGUGAUUAGCUUGUAGAAGGUACAGUCUUAUGUAUAACAAAUUAACAUGAGGAUCACCCAUGU | – | – | 8.8 nM | 8.1 nM |
| AAUAGACAUGAGGAUCACCCAUGUGUAUAUGGGAGAGGAUAUACGGGACACAAGGGCGGAGUAGAAGGCUCGAGAC | – | – | 149 nM | 146 nM |
| AAUAGCUGAGGAUAUACAUGAGGAUCACCCAUGUAUUAGUAGGCUGGGAAUAAAUCGUGUAGAAGGCAGGAUGA | 16 nM | 27.2 nM | – | – |
| AAUAGUACAGGAUAUACAUGAGGAUCACCCAUGUGAAAAUUAAGUGGCGUACCACAAAGUAGAAGGGUACUGGA | 22.8 nM | 71.4 nM | – | – |

| Sequence | apparent Kd [1] | apparent Kd [2] | apparent Kd [3] | apparent Kd [4] |
| --- | --- | --- | --- | --- |
| AAUAUAAAGAGCUGGUAAACUCAAACAUGAGGAUCACCCAUGUAGGAUAUCAGCACGAUAAGUGCUGAGAAGGACAUCCAGCUC | 15.9 nM | 15.4 nM | – | – |
| AAUAUAAAGCAGAAGGCCUUAUUACAUGAGGAUCACCCAUGUAAUCGUGGGAGGAUAUGCAUGAUACAAGUACGUUUGGUAGGA | – | – | 8.76 nM | 5.22 nM |
| AAUAUACAUGAGGAUCACCCAUGUUUUGGUGUAUGAGGAUAUAAAAACAAUUACAUAAAAUUAGAAGGCAUAACUA | – | – | 28.2 nM | 24 nM |
| AAUAUGUCAUCAGGAUAUCGAGACCGGCGAGUACGAGAAGGGAUGACAUGAGGAUCACCCAUGUGAGACGCGUGAUUUGCAGGU | 105 nM | 304 nM | – | – |
| AAUAUGUUGCAGAAGGUUAUAUUUUUUUCGUUCCUCAUGACAUGAGGAUCACCCAUGUAUUUGUUGAAGGAUAUGCAAUAUAUU | 19.9 nM | 17.6 nM | – | – |
| AAUAUGUUGCAGAAGGUUAUUUUUAUAACGAUCCAUUUGACAUGAGGAUCACCCAUGUAAUUGAUGAAGGAUAUGCAAUAUAUU | 6.42 nM | 7.18 nM | – | – |
| AAUAUUAAGUAGAAGGUAGAUAUUAUUUUAUUCAUGUUUACAUGAGGAUCACCCAUGUAUAAGUCUAAGGAUAUACAUCGAUAG | 14.9 nM | 9.93 nM | – | – |
| AAUCAGCGGAACUUGACAUCCUUACAUGAGGAUCACCCAUGUCAGGAUAUAUGCUCUCGAGCUGCAUAGAAGGGACAUAGUGGG | 37.7 nM | 56 nM | – | – |
| AAUCCACAUGAGGAUCACCCAUGUCAGGAUAUGGUGACGCGGGUUUCGGUGCGUGUUGCCAGAAGGGACGGCUG | 27 nM | 46.7 nM | – | – |
| AAUCGAUGAUCAGGAUAUGUGGAGCCUCUAAGCGAUGAGGCGUACAUGAGGAUCACCCAUGUGACACAGAAGGGAUACAUGCGG | – | – | 60.7 nM | 8.43 nM |
| AAUCGGGAGCAGAAGGCAUGUCAUAAGACAUGAGGAUCACCCAUGUAGUUAAGGCGAAAGCCGCAUGAGGAUAUGCUCCCGUAA | – | – | 71.2 nM | 6.27 nM |
| AAUGAGCUAGGAUAUACAUGAGGAUCACCCAUGUAAAAUAGGUCAUGGAGGAACCACUGUAGAAGGAGCAGGGC | 45.4 nM | 72.1 nM | – | – |
| AAUGUUUGAUUCCACUUAUACAUGAGGAUCACCCAUGUUAUCGAGGAUAUGCAUUAGAGUGUUUAGCAGAAGGCGAUGUAAAUG | 7.34 nM | 24.1 nM | – | – |
| AAUUAAUUGUAGAAGGUACUUAAUUAUGAUAUGUAAGGAUAUACGAUAUUAUAACGACAUGUAUGACAUGAGGAUCACCCAUGU | – | – | 11.2 nM | 8.4 nM |
| AAUUAAUUGUAGAAGGUACUUAAUUAUGAUAUGUAAGGAUAUACGAUAUUAUUACGACAUGUAUGACAUGAGGAUCACCCAUGU | – | – | 12.4 nM | 9.23 nM |
| AAUUACAUGUAGAAGGUACUUAAUUAAGUGUUGUAAGGAUAUACCAAUUUAUUAGAUUUAAAGAUACAUGAGGAUCACCCAUGU | – | – | 12.1 nM | 9.76 nM |
| AAUUACAUGUAGAAGGUACUUAAUUAAGUGUUGUAAGGAUAUACCAAUUUAUUAGUUUUAAAGAUACAUGAGGAUCACCCAUGU | – | – | 10.6 nM | 9.2 nM |
| AAUUAGGUCACAGGAUAUACAACUUCCAUUGCUGUAGAAGGGUGUCACAUACUUAGCUGACAUGAGGAUCACCCAUGUAUCCAC | – | – | 243 nM | 95.2 nM |
